Source: PubChem BioAssay
Calb FLC: affects C. albicans growth with fluconazole. C. albicans CaCi-2 (fluconazole-resistant clinical isolate) + fluconazole, Alamar Blue growth, 48 h. growth inhibition, % (concentration not given with the values). 300,000 compounds, 0.57% hits;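 active = growth inhibition above about 58% in most replicates, limit read from the data, passing the limit was not always enough; inconclusive = exactly half the replicates above a set limit; inactive = most replicates below a set limit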;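 note: all wells also contain fluconazole at 8 µg/ml as a sub-toxic cotreatment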
SR-BI DiI-HDL act: SR-BI HDL lipid transfer activation; activation, % at 12.5 µM; CHO ldlA[mSR-BI] cells, DiI-HDL uptake fluorescence, 3 h; 100 = double the neutral-control signal; 320,000 compounds, 0.096% hits; AID 504775;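 active = mean replicate activation of at least 60% and every replicate at or above 60%; inconclusive = mean or all-replicate condition met, but not both; inactive = mean below 60% and not all replicates reaching 60%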
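System: CHO ldlA[mSR-BI] cells / Medium: HEPES-buffered (25 mM, pH 7.4) F12 plus 0.5% BSA / Probe or stimulus: labelled HDL, 10 µg/mL / Doses: single compound concentration, delivered by pin transfer / Schedule: 3 h, 37 °C / Measured by: DiI fluorescence, bottom read / Measure: cell-associated DiI fluorescence as measure of HDL uptake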
SR-BI HDL uptake: blocks mouse SR-BI lipid uptake from DiI-HDL; Q61009; ldlA[mSR-BI] CHO cells, DiI-HDL uptake fluorescence, 3 h; inhibition, % at 12.5 µM; 320,000 compounds, 0.96% hits;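 active = mean replicate inhibition of at least 70% and a set share of replicates each scoring 70 or more; inconclusive = meets just one of the two criteria; inactive = fails both criteria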
HTR2A ag: mouse HTR2A agonism via beta-arrestin recruitment; P35363; CHO-K1 mHTR2A beta-arrestin complementation, luminescence; percent of 30 µM serotonin response; activation, % at 7.6 µM; 360,000 compounds, 0.66% hits; AID 624169;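 active = activation above a run cutoff, the mean activation of all tested compounds plus 3 SD, cut at about 14% in these data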
Target sequence (P35363 whole entry, looked up): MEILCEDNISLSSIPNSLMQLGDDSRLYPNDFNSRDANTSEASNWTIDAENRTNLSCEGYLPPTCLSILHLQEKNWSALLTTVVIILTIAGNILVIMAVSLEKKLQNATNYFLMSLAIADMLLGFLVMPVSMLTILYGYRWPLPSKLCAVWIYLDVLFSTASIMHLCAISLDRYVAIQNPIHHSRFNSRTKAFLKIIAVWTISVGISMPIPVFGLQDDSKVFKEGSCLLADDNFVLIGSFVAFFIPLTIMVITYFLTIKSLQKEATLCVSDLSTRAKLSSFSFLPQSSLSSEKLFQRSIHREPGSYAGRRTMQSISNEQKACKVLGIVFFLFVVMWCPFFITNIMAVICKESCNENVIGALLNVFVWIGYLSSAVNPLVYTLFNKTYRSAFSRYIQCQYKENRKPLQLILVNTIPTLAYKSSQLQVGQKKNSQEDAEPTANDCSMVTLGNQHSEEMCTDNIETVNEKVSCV
beta cell repl: inducers of beta-cell replication in MIN6 cells | MIN6 cells proliferation, ATPlite luminescence, 48 h; cells starved in 0.2% serum; 100% = growth in 10% serum | proliferation, % at 10 µM | 330,000 compounds, 0.29% hits;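 active = compounds whose signal lies at least 3.5 SD above the mean of all wells on their plate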
Insulin prom up: MIN6 insulin promoter up-regulation. MIN6 insulin promoter-GFP reporter, high-content imaging; active compounds read high. z-score at 5 µM. 190,000 compounds, 0.3% hits. AID 1625;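 active = z-score above 3 at 5 µM with at least 500 cells counted in the well; inconclusive = wells under 500 cells, flagged as cytotoxic or low count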
Hits are given with their value; . = inactive; ? = inconclusive; / = not tested or not shown; ! = not active in a repeat. Only some compounds are listed: those with a hit (about 2.4% of all), similar ones and a draw of the others.

SMILES	Calb FLC	SR-BI DiI-HDL act	SR-BI HDL uptake	HTR2A ag	beta cell repl	Insulin prom up
CCCOc1cccc(C(=O)N/N=C/c2coc3ccccc3c2=O)c1	108	.	.	.	.	/
Cc1ccc(-c2nnc(-n3ncc(C#N)c3N)c3ccccc23)cc1C	.	.	78	.	.	.
Cc1cc(=O)oc2cc(OCC(=O)N3CCN(C(=O)C4COc5ccccc5O4)CC3)ccc12 (stereo not given)	.	.	88	.	.	/
CC(=O)Nc1ccc(Nc2nnc(-c3ccc(C)c(S(N)(=O)=O)c3)c3ccccc23)cc1	.	.	.	.	.	/
O=C(COC(=O)c1cc(S(=O)(=O)N2CCOCC2)ccc1O)NCC1CCCO1 (stereo not given)	.	.	.	.	.	3.8
CON(c1nc(Cl)nc(N(C)C)n1)S(=O)(=O)c1ccc(C)cc1	.	.	.	.	.	/
CCCCCn1c(=O)[nH]c2cc(C(=O)Nc3ccc(OC)cc3)ccc2c1=O	.	.	.	.	.	/
O=C(CN1CCN(c2ccc(F)cc2)CC1)N1CCC(Cc2ccccc2)CC1	.	.	.	.	.	.
COc1cc(/C=N\NC(=O)c2ccc(Cl)cc2)ccc1Oc1ccc([N+](=O)[O-])cn1	.	.	79	.	.	.
Cc1ccc(S(=O)(=O)N2C[C@H]3N(C(=O)OC(C)C)N(C(=O)OC(C)C)C[C@H](OC(=O)Nc4cccs4)[C@@]3(O)C2)cc1	/	/	/	.	/	/
CCOC(=O)C1CCN(Cc2cnc(Oc3ccc(OC)cc3)s2)CC1	.	.	.	22.4	.	/
O=C(CN1CCCc2ccccc21)N/N=C/c1c(O)ccc2ccccc12	84.7	195.1	.	.	.	.
CC(C)=CCc1c(O)cc2oc3c(CC=C(C)C)c(O)c(O)c(CC=C(C)C)c3c(=O)c2c1O	.	.	104.5	.	.	.
COc1ccc([N+](=O)[O-])cc1NC(=O)Nc1ccc(OC)c(OC)c1	.	.	76	.	.	.
Cc1ccc(C(=O)NC(=S)Nc2ccc(-c3cc4ccccc4oc3=O)cc2)c(C)c1	.	.	82	.	.	.
Cc1cc(C)n(CCCNC(=O)COc2ccc([N+](=O)[O-])cc2)n1	/	.	.	.	.	/
CCC(=O)Oc1ccc(C(=O)Nc2cccc(C(=O)NCC(C)C)c2)cc1	.	.	.	.	.	.
N#Cc1cccc(NC(=O)c2cc(C3CCCCN3C(=O)c3cccs3)on2)c1 (stereo not given)	/	/	/	.	/	/
COc1ccc(CC(=O)Nc2cc(S(=O)(=O)N3CCCCC3)ccc2OC(C)C)cc1OC	/	/	/	.	/	/
CCOc1ccc(-c2c(C(=O)N/N=C/c3ccoc3)nnn2-c2nonc2N)cc1	.	.	.	.	.	/
CN1CCN(C2=C(Cl)C(=O)N(c3ccc(Cl)cc3)C2=O)CC1	.	.	.	16	.	.
c1ccc(-c2nc(CSc3n[nH]c(-c4cccs4)n3)cs2)cc1	.	.	.	.	.	.
Cc1ccc(S(=O)(=O)Nc2ccc3cc([N+](=O)[O-])ccc3c2[N+](=O)[O-])cc1	/	.	.	.	/	/
Fc1ccc(/C=N/c2c(-c3ccc(F)cc3)nc3n2CCS3)cc1	.	.	77	.	.	.
CC(=O)NNc1[nH]c2c(c(=O)c1[N+](=O)[O-])c(=O)n(C)c(=O)n2C	.	68	.	.	.	.
SMILES	Calb FLC	SR-BI DiI-HDL act	SR-BI HDL uptake	HTR2A ag	beta cell repl	Insulin prom up
O=C(O)COc1ccccc1C(Nc1cccnc1)c1cc(Cl)c2cccnc2c1O (stereo not given)	100	.	.	.	.	.
CCOC(=O)c1cnc(-n2nc(C)cc2C)nc1Oc1ccc(C(=O)OC)cc1	.	/	/	.	.	.
Cc1ccc(CSc2sc(C(=O)c3ccccc3)c(N)c2C#N)cc1	.	.	.	.	.	/
COC(=O)C1CCN(C(=O)CN(C)Cc2ccc(C(C)(C)C)cc2)CC1	80	/	/	.	.	/
COc1ccc(C(=O)NC(=S)Nc2ccc([N+](=O)[O-])cc2C)cc1OC	.	.	.	.	.	.
Cc1nn(-c2ccccc2)c2sc(C(=O)C(C#N)c3ccccn3)cc12 (stereo not given)	/	/	/	/	/	.
CCOc1cccc(-c2c(C(=O)N/N=C(\C)c3ccccn3)nnn2-c2nonc2N)c1	82.0	.	.	.	/	/
COc1cccc(NC(=O)c2ccc3c(c2)CCN3S(C)(=O)=O)c1	.	.	71	.	.	/
Cc1nc(N2CCCCC2)sc1C(=O)c1ccc(SCCO)c([N+](=O)[O-])c1	.	.	78	.	.	.
CCOc1cc(C=O)ccc1OCCCN1C(=O)NC(C)(C)C1=O	.	.	.	.	.	.
CC(C)(C)OC(=O)N(CC1CCNCC1)C(=O)c1[nH]c(C(F)(F)F)nc1-c1ccccc1	/	/	/	.	/	/
O=c1c2cc(Cl)ccc2[nH]c(=S)n1Cc1ccco1	.	.	.	.	.	.
Cc1cc(N2CCOCC2)nc2ccc(NC(=S)N3CCN(c4ccccc4)CC3)cc12	.	.	.	.	.	.
N/C(Cc1ccc(Cl)cc1Cl)=N\OC(=O)Cc1ccccc1	.	.	.	.	.	.
CCN(CC)C(=O)N1CCN(Cc2ccc3c(c2)OCO3)CC1	.	.	.	.	.	.
CCOc1ccc(C=NN2CCCCCC2)cc1OCC	/	.	.	.	/	/
COc1cc(C(=O)Oc2ccccc2/C=N/NC(=O)c2ccc(Cl)cc2Cl)cc(OC)c1OC	.	.	82.4	.	.	.
Cc1cc(C)c2cc(CN(CCO)C(=O)Nc3ccc(Cl)cc3)c(=O)[nH]c2c1	.	/	/	/	.	.
CC1=Nc2ccc(C)cc2/C1=C/c1c(N)n2oc(C)cc2nc1=O	?	.	93!	.	.	.
O=C(Oc1cc(=O)n2ccccc2n1)c1ccccc1	.	.	.	.	/	.
CN(Cc1ccccc1)C(=O)[C@@H]1CCCN1C(=O)[C@@H]1CCCN1C(=O)c1ccccc1	/	/	/	.	/	/
Nc1n[nH]c(N)c1N=Nc1ccccc1F	.	.	.	.	.	/
CCOc1ccc(C(=O)NCC(=O)NCCSc2ccc(Br)cc2)cc1OCC	/	.	87.3	.	/	/
COc1ccc(N2CCN(C(=O)CSc3nc4nc(C)cc(C)n4n3)CC2)cc1	/	.	.	.	.	/
CCc1ccc(OCC(=O)Nc2ccc3oc(=O)ccc3c2)cc1	.	.	.	.	.	/
Cc1cc(NC(=O)c2cnn3c(C(F)(F)F)cc(-c4ccc(Br)cc4)nc23)no1	.	.	76.6	.	.	.
Cc1cccc2sc(NNC(=O)c3cc(-c4cccs4)nc4ccccc34)nc12	85	.	72	.	.	.
Cc1ccc(C)c(NC(=O)CN(C)C(C)C(=O)N2CC(C)CC(C)C2)c1 (stereo not given)	/	.	.	.	.	/
